Test results published in publication PMC8513424 (Laryngoscope Investigative Otolaryngology, 2021).

Key:
[1] = system: patients with sporadic VS or meningioma; assay: Pilot 2 safety and tolerability; format: in vivo, human
Procedure, shortened: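 Phase 0 pre-surgical study: 40 mg of the test compound orally three times weekly for 3 weeks before planned VS/meningioma resection. Adults >18 y had ECOG 0-1, normal organ and marrow function, and could swallow capsules. Excluded were pregnancy, malabsorption, chronic corticosteroids, prolonged QT, active infection, and concurrent antineoplastic therapy or radiotherapy.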

[2] = Pilot 2 plasma AR‐42 concentration by LC‐MS/MS; format: in vivo, human; details: 40 mg; for Concentration in plasma, Before surgery: mean of three trials
Procedure, shortened: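 Dosing was 40 mg orally three times weekly for 3 weeks before surgery. Venous blood was drawn at induction of anesthesia and again at tumor removal (about 3-4 h after surgery start). Plasma was separated by cold centrifugation and kept frozen. Drug was quantified by LC-MS/MS against a standard curve, as the mean of three runs. Pre-operative and removal-time levels were compared by paired t-test (P ≤ .05).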

[3] = system: p‐AKT, p‐S6 and p‐ERK in VS and meningioma; assay: Pilot 2 fluorescent Western blotting of resected tumors; format: in vivo, human
Procedure, shortened: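 Patients took 40 mg of the test compound orally three times weekly for 3 weeks before resection. VS were split into peripheral capsule and center. Tumor lysates were run on fluorescent Western blots for p-AKT, total AKT, p-S6, total S6, p-ERK and total ERK. Phospho/total ratios were expressed as percent of an untreated banked VS or meningioma set as 100%.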

[4] = Stability in whole blood kept on ice; format: in vitro ADME
[5] = system: AKT phosphorylation in primary human VS cells; assay: AKT phosphorylation in primary VS cells; format: cell-based; details: Figure S2
primary meningioma cells = details: read-out: IC50, primary meningioma cells; cited from earlier work
Ben‐Men‐1 xenograft = details: cited from earlier work
[6] = system: patients with multiple myeloma, and T‐ and B‐cell lymphomas; details: three times weekly for 3 weeks of a 28‐day cycle; cited from earlier work

CC(C)[C@H](C(=O)Nc1ccc(C(=O)NO)cc1)c1ccccc1 [AR‐42]
Arrhythmias or QT changes ([1]; Pilot 2, 40 mg): no arrhythmias or QT changes | Grade 3 or 4 toxicities ([1]; Pilot 2, 3 weeks at 40 mg): no grade 3 or 4 toxicities | Concentration in plasma, At tumor removal ([2]; Patient # 2.1 (VS)): 303.7 nM | Concentration in plasma, Before surgery ([2]; Patient # 2.1 (VS)): 362.3 nM | Concentration in plasma, At tumor removal ([2]; Patient # 2.2 (VS)): 121.1 nM | Concentration in plasma, Before surgery ([2]; Patient # 2.2 (VS)): 224.2 nM | Concentration in plasma, At tumor removal ([2]; Patient # 2.4 (VS)): 36.8 nM | Concentration in plasma, Before surgery ([2]; Patient # 2.4 (VS)): 61.8 nM | Concentration in plasma, At tumor removal ([2]; Patient # 2.6 (VS)): 3.4 nM | Concentration in plasma, Before surgery ([2]; Patient # 2.6 (VS)): 3.5 nM | Concentration in plasma, At tumor removal ([2]; Patient # 2.7 (meningioma)): 72.9 nM | Concentration in plasma, Before surgery ([2]; Patient # 2.7 (meningioma)): 99.1 nM | Plasma concentration of AR‐42 ([2]; first three patients with VS, before and at tumor removal): 62 to 360 nM | Plasma level after anesthesia ([2]; patient with meningioma): 73 nM | Plasma level before anesthesia ([2]; patient with meningioma): 99 nM | p‐S6 in meningioma ([3]; Patient 2.7, vs untreated meningioma): reduction in p‐S6 | p‐AKT in meningioma ([3]; Patient 2.7, vs untreated meningioma tumors): not reduced | Levels of p‐ERKs and p‐S6 in AR‐42‐treated VS ([3]; vs untreated VS, 40 mg): substantially reduced in three of four | p‐AKT levels in AR‐42‐treated VS tumors ([3]; vs untreated VS, 40 mg): decreased p‐AKT levels in three of four | Time stable in blood kept on ice [4]: more than 4 hours | AKT phosphorylation in primary human VS cells [5]: reduced AKT phosphorylation | IC50 (primary meningioma cells): 1500 nM | Meningioma tumor volumes (Ben‐Men‐1 xenograft): markedly diminished meningioma tumor volumes | Tumor return after treatment (Ben‐Men‐1 xenograft; followed 6 months post‐treatment): tumors did not return | Maximum tolerated dose (MTD) [6]: 40 mg
